For data set [1], the system named is 293T. Put plainly: Inhibition of full-length X4 tropic HIV-1 clone pNL4-3 Vif/human APOBEC3G complex transfected in human 293T cells assessed as increase in cellular APOBEC3G level measured after 48 hrs by fluorescence microscopy relative to control. The data set is classed as cell-based. In outline: (§1)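 293T cells were co-transfected with Vif and A3G-GFP plasmids, then treated with DMSO or a dilution series of compound. After 48 h, A3G-GFP was measured as mean fluorescence intensity on a plate reader, by western blot, or by fluorescence microscopy, each compared with the DMSO control.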

The test system of data set [2] is Human immunodeficiency virus 1. The experiment in a line: Antiviral activity against X4 tropic HIV-1 clone pNL4-3 infected in human PBMC cells assessed as reduction in p24 antigen at 0.00005 to 5 uM after 4 days by ELISA. The data set is classed as functional, organism-based. (ELISA stands for enzyme-linked immunosorbent assay.)
Data set [3] has as its system 293T. Put plainly: Inhibition of full-length X4 tropic HIV-1 clone pNL4-3 Vif binding to ElonginB (unknown origin) transfected in human 293T cells measured at 50 uM after 48 hrs by co-immunoprecipitation assay. In kind it is cell-based. In short, it runs like this:
(§2)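 293T cells were transfected with HA-tagged Vif plus Flag-tagged EloC/EloB/Cul5 plasmids and treated with compound or DMSO. After 48 h, cells were lysed in IP lysis buffer. Lysates were incubated with anti-HA beads overnight at 4 °C and washed three times in lysis buffer before analysis of co-precipitated partners.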

The test system of data set [4] is 293T. Put plainly: Inhibition of full-length X4 tropic HIV-1 clone pNL4-3 Vif binding to ElonginC (unknown origin) transfected in human 293T cells measured at 50 uM after 48 hrs by co-immunoprecipitation assay. In kind it is cell-based. In short, it runs like this: as §2
Data set [5] deals with 293T. The experiment in a line: Inhibition of full-length X4 tropic HIV-1 clone pNL4-3 Vif binding to Cullin5 (unknown origin) transfected in human 293T cells measured at 50 uM after 48 hrs by co-immunoprecipitation assay. The data set is classed as cell-based. In outline: as §2
Data set [6] in a line: Inhibition of purified X4 tropic HIV-1 clone pNL4-3 His tagged Vif binding to recombinant human APOBEC3G expressed in Escherichia coli BL21 assessed as reduction in max resonance unit at 9 uM preincubated with APOBEC3G for 30 mins by surface plasmon resonance method relative to untreated A3G protein control. In outline: (§3)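 His-tagged Vif and A3G were expressed from pET32a in E. coli BL21 with 1 mM IPTG and purified on Ni-agarose (500 mM imidazole elution). Vif-His was immobilized on a CM5 chip in 10 mM acetate, pH 4.0, then blocked with 1 M ethanolamine. A3G-His was pre-incubated at 25 °C for 30 min with compound or DMSO in 10 mM PBS with 5% DMSO before injection. SPR binding was read as max resonance units.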
On the technique in general: Surface plasmon resonance follows binding to a sensor surface in real time, without labels.

The subject of data set [7] is Mus musculus. Put plainly: Toxicity in Balb/c mouse assessed as change in body weight at 500 to 1000 mg/kg, ip. Also noted: dose 500-1000 mg/kg, route intraperitoneal. In kind it is organism-based. Conditions: in vivo. In outline: (§4)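 Male Balb/c mice aged 4–6 weeks were randomized into three groups (5 mice) and given a single intraperitoneal injection of 0, 500 or 1000 mg/kg. Body weight was followed for two weeks. On day 14, mice were sacrificed. Heart, liver, lung, spleen and kidney were fixed in 4% formaldehyde for H&E staining, and blood was analysed for AST, ALT, BUN and creatinine.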

The subject of data set [8] is Mus musculus. Put plainly: Toxicity in Balb/c mouse assessed as abnormality in heart at 500 to 1000 mg/kg, ip. The settings on record: in vivo. In kind it is organism-based. Also noted: dose 500-1000 mg/kg, route intraperitoneal. In short, it runs like this: as §4
The test system of data set [9] is Mus musculus. The experiment in a line: Toxicity in Balb/c mouse assessed as abnormality in liver at 500 to 1000 mg/kg, ip. In kind it is organism-based. Also noted: dose 500-1000 mg/kg, route intraperitoneal. Conditions: in vivo. In short, it runs like this: as §4
Data set [10] deals with Mus musculus. The experiment in a line: Toxicity in Balb/c mouse assessed as abnormality in lung at 500 to 1000 mg/kg, ip. In kind it is organism-based. The settings on record: in vivo. Also noted: dose 500-1000 mg/kg, route intraperitoneal. In short, it runs like this: as §4
For data set [11], the system named is Mus musculus. Put plainly: Toxicity in Balb/c mouse assessed as abnormality in spleen at 500 to 1000 mg/kg, ip. Also noted: dose 500-1000 mg/kg, route intraperitoneal. Conditions: in vivo. The data set is classed as organism-based. In outline: as §4
For data set [12], the system named is Mus musculus. Put plainly: Toxicity in Balb/c mouse assessed as abnormality in kidney at 500 to 1000 mg/kg, ip. In kind it is organism-based. Also noted: dose 500-1000 mg/kg, route intraperitoneal. Conditions: in vivo. In short, it runs like this:
as §4

Data set [13] relates to Mus musculus. The experiment in a line: Toxicity in Balb/c mouse assessed as effect on AST level at 500 to 1000 mg/kg, ip. In kind it is organism-based. Also noted: dose 500-1000 mg/kg, route intraperitoneal. Conditions: in vivo. In short, it runs like this: as §4
Data set [14] concerns Mus musculus. The experiment in a line: Toxicity in Balb/c mouse assessed as effect on ALT level at 500 to 1000 mg/kg, ip. More on the design: dose 500-1000 mg/kg, route intraperitoneal. Conditions: in vivo. In kind it is organism-based. In outline: as §4
Data set [15] concerns Mus musculus. The experiment in a line: Toxicity in Balb/c mouse assessed as effect on BUN level at 500 to 1000 mg/kg, ip. More on the design: dose 500-1000 mg/kg, route intraperitoneal. In kind it is organism-based. Conditions: in vivo. In short, it runs like this: as §4
Data set [16] concerns Mus musculus. The experiment in a line: Toxicity in Balb/c mouse assessed as effect on CRE level at 500 to 1000 mg/kg, ip. The data set is classed as organism-based. The settings on record: in vivo. Also noted: dose 500-1000 mg/kg, route intraperitoneal. In short, it runs like this: as §4
Data set [17] can be described thus: Cytotoxicity against human H9 cells by MTS assay. In kind it is cell-based. In general terms: Tetrazolium assays rely on reduction of a dye to a coloured formazan, in cell work by metabolically active cells.
Data set [18] deals with 293T. Put plainly: Inhibition of full-length X4 tropic HIV-1 clone pNL4-3 Vif/human APOBEC3G complex transfected in human 293T cells measured at 50 uM after 48 hrs by GFP-based fluorescence assay relative to control. In kind it is cell-based. In outline:
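This was the primary screen in 293T cells co-transfected with HA-Vif and A3G-GFP plasmids (Lipofectamine 2000) and given a single compound concentration. DMSO-only wells and A3G-GFP-only transfected wells served as controls. GFP was read after 48 h. A3G-GFP MFI fold change was scored as −, none or <1; +, 1–2; ++, 2–3; +++, >3.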

Data set [19] deals with Human immunodeficiency virus 1. The experiment in a line: Antiviral activity against X4 tropic HIV-1 clone pNL4-3 infected in H9 cells assessed as reduction in p24 antigen after 4 days by ELISA. The data set is classed as functional, organism-based. Conditions: Human immunodeficiency virus 1, pNL4-3, H9, 96 h.
The test system of data set [20] is 293T. Put plainly: Inhibition of full-length X4 tropic HIV-1 clone pNL4-3 Vif/human APOBEC3G complex transfected in human 293T cells assessed as increase in cellular APOBEC3G level measured after 48 hrs by Western blot analysis relative to control. The data set is classed as cell-based. In short, it runs like this:
as §1

Data set [21] can be described thus: Inhibition of purified X4 tropic HIV-1 clone pNL4-3 His tagged Vif binding to recombinant human APOBEC3G expressed in Escherichia coli BL21 assessed as reduction in max resonance unit at 4 uM preincubated with APOBEC3G for 30 mins by surface plasmon resonance method relative to untreated A3G protein control. In short, it runs like this:
as §3

Data on two molecules can be found in ChEMBL document CHEMBL3407469, “Development of benzimidazole derivatives to inhibit HIV-1 replication through protecting APOBEC3G protein” (Eur J Med Chem, 2015).

The structures appear in SMILES notation. Activity calls are given as the source filed them. No cut-off for these calls is given here. Bounds are passed on as bounds.

What is called inhibition is the drop in the measured response relative to a control, in per cent. As a reminder, the CC50 is the concentration giving 50% cytotoxicity. Low values mean greater toxicity to the cells, high ones lower toxicity to the cells. For orientation: IC50 means the concentration that gives 50% inhibition. In the case of `COc1cc(/C=C(\C#N)c2nc3ccccc3[nH]2)ccc1O`, the results for the inhibition result (with 293T [1]; in data set [6]; in the data set with 293T [20]) were “Dose-dependent effect”, 17% and “Dose-dependent effect”, respectively. For the same molecule, the result in [2] was Active. In addition, the inhibition entry with 293T [3], in the data set on 293T [4] and in the data set on 293T [5] was “inactive” throughout. Further, the Activity entry in the data set on Mus musculus [7], in the data set with Mus musculus [8], with Mus musculus [9], with Mus musculus [10], with Mus musculus [11] and in the data set with Mus musculus [12] was “Non-toxic” throughout. Besides, the Activity entry with Mus musculus [13], with Mus musculus [14], in the data set with Mus musculus [15] and in the data set on Mus musculus [16] was “Non-toxic” throughout. Besides, in [17], the CC50 is > 50000 nM. In addition, the fold change (FC) in the data set with 293T [18] was > 3. In [19], the IC50 is 58 nM.
Regarding `CCN(CC)c1ccc(/C=C(\C#N)c2nc3ccccc3[nH]2)cc1`, the figures for the inhibition result (with 293T [1]; in [21]; in the data set on 293T [20]) were “Dose-dependent effect”, 17% and “Dose-dependent effect”, respectively. Moreover, the outcome in data set [2] was Active. The inhibition result in the data set with 293T [3], in the data set with 293T [4] and in the data set on 293T [5] was “inactive” in each case. For the same molecule, the Activity entry in the data set with Mus musculus [7], in the data set on Mus musculus [8], with Mus musculus [9], in the data set with Mus musculus [10], in the data set with Mus musculus [11] and with Mus musculus [12] was “Non-toxic” each time. In addition, the Activity result in the data set on Mus musculus [13], in the data set with Mus musculus [14], in the data set on Mus musculus [15] and in the data set on Mus musculus [16] was “Non-toxic” each time. Also, the cytotoxic concentration (CC50) in data set [17] is > 50000 nM. Besides, the fold change (FC) in the data set on 293T [18] was > 3. Also, the IC50 in data set [19] turned out to be 3.45 nM.
